Experimental data of several laboratories.
Compare with care: the assays were run in different laboratories.
rep methyltransferase: Replicase polyprotein 1ab, methyltransferase (rep, Severe acute respiratory syndrome coronavirus 2, UniProt P0DTD1)
rep main protease: Replicase polyprotein 1ab, main protease (rep, Severe acute respiratory syndrome coronavirus 2, UniProt P0DTD1)

Structure (SMILES) | target | observed | mode | method | setting | measurement | value
CCC(Sc1nnc2c(n1)[nH]c1ccccc12)C(=O)N1c2ccccc2Sc2ccccc21 (stereo not shown) | rep methyltransferase | enzyme activity | inhibitor | – | – | IC50 | > 100 µM
Cc1c(O)cccc1C(=O)N[C@@H](CSc1ccccc1)[C@H](O)CN1C[C@H]2CCCC[C@H]2C[C@H]1C(=O)NC(C)(C)C | rep main protease | enzyme activity | inhibitor | – | – | IC50 | 28.8 µM
CCC1CC(c2ccc(C(=O)O)cc2)=NN1c1ccc(C#N)c(Cl)c1 (stereo not shown) | rep methyltransferase | enzyme activity | inhibitor | – | – | IC50 | 0.42 µM
C[C@@H]1CCO[C@H]2Cn3cc(C(=O)NCc4ccc(F)cc4F)c(=O)c(O)c3C(=O)N12 | rep main protease | enzyme activity | inhibitor | – | – | IC50 | 49.4 µM
N#Cc1ccc(N2CCC(c3ccc(C(=O)O)cc3)=N2)cc1Cl | rep methyltransferase | enzyme activity | inhibitor | – | – | IC50 | 53.1 µM
O=C(O[C@@H]1Cc2c(O)cc(O)cc2O[C@@H]1c1ccc(O)c(O)c1)c1cc(O)c(O)c(O)c1 | rep main protease | enzyme activity | inhibitor | – | with preincubation | IC50 | < 10 µM
O=C(N1CCC2(CC1)C[C@H](CN1CCCCS1(=O)=O)CCO2)C1(c2ccccc2)CCCC1 | Replicase polyprotein 1ab, helicase (rep, Severe acute respiratory syndrome coronavirus 2, UniProt P0DTD1) | ATPase activity | inhibitor | – | – | IC50 | > 100 µM
O=C(O)c1cc(O)c(O)c(O)c1 | rep main protease | enzyme activity | inhibitor | – | with preincubation | IC50 | < 10 µM
CC1(C)O[C@@H]2C[C@H]3[C@@H]4C[C@H](F)C5=CC(=O)C=C[C@]5(C)[C@@]4(F)[C@@H](O)C[C@]3(C)[C@]2(C(=O)CO)O1 | rep main protease | enzyme activity | inhibitor | – | – | IC50 | 69.1 µM
COc1ccc(OC)c(C(O)C(C)N)c1 (stereo not shown) | Alpha-1A adrenergic receptor (ADRA1A, Homo sapiens, UniProt P35348) | protein level | degrader | western blot | – | DC50 | 17.4 µM
